What was measured:
[1] = Inhibition of N-type calcium channel in human IMR-32 cells by FLIPR calcium imaging assay; type: cell-based
Summary of the method: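 FLIPR calcium imaging in IMR-32 human neuroblastoma cells with nitrendipine present to block endogenous L-type channels; IC50 determined in duplicate in one experiment, advanced compounds tested in several repeat assays.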

[2] = target: T1, CYP3A4 (Homo sapiens, UniProt P08684); assay: Time-dependent inhibition of CYP3A4 in human liver microsomes assessed as residual enzyme activity using midazolam as substrate preincubated for 30 mins by fluorescence-based assay; details: probe midazolam
[3] = target: T1, CYP3A4; assay: Reversible inhibition of CYP3A4 in human liver microsomes assessed as residual enzyme activity using midazolam as substrate by fluorescence-based assay; details: probe midazolam
[4] = target: Cytochrome P450 2D6 (Homo sapiens, UniProt P10635); assay: Inhibition of CYP2D6 (unknown origin) by fluorescence-based assay
[5] = test system: Mus musculus; assay: Antinociceptive activity in ddY mouse at 100 mg/kg, po by formalin test; type: functional
[6] = target: Cytochrome P450 2C9 (Homo sapiens, UniProt P11712); assay: Inhibition of CYP2C9 (unknown origin) by fluorescence-based assay; type: ADME
Summary of the method: (§1)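 Fluorescence-based assay with fluorogenic substrate, as for CYP1A2 and 2D6; IC50 determined.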

[7] = target: Cytochrome P450 2C19 (Homo sapiens, UniProt P33261); assay: Inhibition of CYP2C19 (unknown origin) by fluorescence-based assay; type: ADME; summary of the method: as §1
[8] = target: Voltage-gated L-type calcium channel (Homo sapiens, UniProt Q13936+Q13698+Q01668+O60840); assay: Inhibition of L-type calcium channel in human IMR-32 cells by FLIPR calcium imaging assay; type: cell-based
[9] = Clearance in human liver microsomes; type: ADME; details: read-out: CLH
[10] = test system: Rattus norvegicus; assay: Analgesic activity in po dosed Sprague-Dawley rat L5/L6 SNL model assessed as reduction of mechanical allodynia; type: functional
Summary of the method: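 Male Sprague-Dawley rats, L5/L6 spinal nerve ligation model; drug suspended/diluted in 0.5% methylcellulose, given orally at 0.3–10 mg/kg (dose as free form).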

Cytochrome P450 2D6, sequence (P10635 whole entry): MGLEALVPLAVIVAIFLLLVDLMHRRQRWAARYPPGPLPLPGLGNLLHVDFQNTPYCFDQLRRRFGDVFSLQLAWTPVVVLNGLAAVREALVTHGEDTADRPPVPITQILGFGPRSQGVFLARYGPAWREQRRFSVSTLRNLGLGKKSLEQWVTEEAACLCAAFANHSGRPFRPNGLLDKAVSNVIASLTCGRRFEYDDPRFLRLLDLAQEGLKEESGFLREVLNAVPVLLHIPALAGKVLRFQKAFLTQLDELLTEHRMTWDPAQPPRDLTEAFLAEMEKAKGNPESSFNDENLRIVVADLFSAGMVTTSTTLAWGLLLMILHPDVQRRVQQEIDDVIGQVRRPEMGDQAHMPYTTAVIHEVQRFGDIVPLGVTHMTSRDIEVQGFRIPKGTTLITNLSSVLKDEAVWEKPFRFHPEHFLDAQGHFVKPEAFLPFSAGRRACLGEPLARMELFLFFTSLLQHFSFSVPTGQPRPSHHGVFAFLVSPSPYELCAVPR
T1 sequence (P08684 whole entry): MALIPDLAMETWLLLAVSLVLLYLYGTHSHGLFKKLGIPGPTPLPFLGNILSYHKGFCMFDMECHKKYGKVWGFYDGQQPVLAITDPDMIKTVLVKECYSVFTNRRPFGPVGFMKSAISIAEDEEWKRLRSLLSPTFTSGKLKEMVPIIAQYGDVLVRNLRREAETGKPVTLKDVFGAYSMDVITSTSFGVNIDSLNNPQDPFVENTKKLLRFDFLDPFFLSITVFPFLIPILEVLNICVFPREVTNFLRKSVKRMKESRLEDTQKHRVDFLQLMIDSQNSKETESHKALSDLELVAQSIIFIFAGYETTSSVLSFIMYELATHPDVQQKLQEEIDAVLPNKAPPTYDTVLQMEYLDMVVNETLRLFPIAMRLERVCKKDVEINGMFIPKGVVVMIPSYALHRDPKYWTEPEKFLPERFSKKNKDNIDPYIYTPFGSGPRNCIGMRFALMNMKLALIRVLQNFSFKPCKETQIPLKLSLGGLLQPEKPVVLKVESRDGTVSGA
Cytochrome P450 2C19, sequence (P33261 whole entry): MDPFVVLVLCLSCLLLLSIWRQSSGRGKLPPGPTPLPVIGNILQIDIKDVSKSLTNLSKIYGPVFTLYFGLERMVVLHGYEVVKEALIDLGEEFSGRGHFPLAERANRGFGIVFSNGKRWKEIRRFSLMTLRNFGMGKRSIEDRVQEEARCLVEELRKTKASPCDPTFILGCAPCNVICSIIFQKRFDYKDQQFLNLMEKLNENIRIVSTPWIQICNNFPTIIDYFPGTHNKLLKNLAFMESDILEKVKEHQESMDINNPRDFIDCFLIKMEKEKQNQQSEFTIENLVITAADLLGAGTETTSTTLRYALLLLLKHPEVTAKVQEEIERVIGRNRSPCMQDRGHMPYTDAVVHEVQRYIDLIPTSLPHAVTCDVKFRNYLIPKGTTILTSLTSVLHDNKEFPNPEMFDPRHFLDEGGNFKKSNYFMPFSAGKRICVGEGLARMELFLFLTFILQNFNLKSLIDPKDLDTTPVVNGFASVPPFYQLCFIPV
Cytochrome P450 2C9, sequence (P11712 whole entry): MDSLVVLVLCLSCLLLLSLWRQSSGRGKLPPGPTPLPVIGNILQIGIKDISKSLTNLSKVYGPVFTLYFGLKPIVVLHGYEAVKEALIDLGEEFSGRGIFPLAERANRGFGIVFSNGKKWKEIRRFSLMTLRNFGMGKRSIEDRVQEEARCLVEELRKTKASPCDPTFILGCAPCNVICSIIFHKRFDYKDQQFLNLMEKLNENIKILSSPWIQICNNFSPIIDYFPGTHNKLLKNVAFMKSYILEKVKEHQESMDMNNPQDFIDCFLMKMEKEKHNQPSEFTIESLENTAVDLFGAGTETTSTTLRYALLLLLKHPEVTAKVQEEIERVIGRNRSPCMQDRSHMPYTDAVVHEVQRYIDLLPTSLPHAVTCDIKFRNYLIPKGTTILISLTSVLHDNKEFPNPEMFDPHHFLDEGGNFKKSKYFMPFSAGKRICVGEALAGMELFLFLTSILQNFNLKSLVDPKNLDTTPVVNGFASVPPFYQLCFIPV

IC50 [1] | activity at 30 min [2] | activity [3] | IC50 [4] | IC50 [6] | IC50 [7] | IC50 [8] | CLint scaled [9] | Compound | inhibition in vivo at 100 mg/kg [5] | ED50 [10]
2300 nM | 80% | 109% | 1300 nM | – | – | – | – | C[C@@H](O)CNCC(=O)N1CCc2ccc(F)cc2C1C1CCCCC1 (stereo partly specified) | – | –
2400 nM | – | – | – | – | – | – | – | Cc1ccc2c(c1)CCN(C(=O)CNC[C@@H](C)O)C2C1CCCCC1 (stereo partly specified) | – | –
1100 nM | 46% | 69% | 44 nM | – | – | – | – | CC(C)C[C@@H](CO)NCC(=O)N1CCc2ccccc2C1C1CCCCC1 (stereo partly specified) | 32% | –
1200 nM | 49% | 95% | < 390 nM | – | – | – | – | C[C@@H](O)CNCC(=O)N1CCc2c(F)cccc2C1C1CCCCC1 (stereo partly specified) | – | –
1700 nM | 87% | 105% | 1400 nM | – | – | – | – | C[C@@H](O)CNCC(=O)N1CCc2ccccc2[C@@H]1C1CCCCC1 | 55% | –
2400 nM | 94% | 98% | 2200 nM | – | – | – | – | C[C@@H](O)CNCC(=O)N1CCc2ccccc2[C@@H]1c1ccccc1 | – | –
890 nM | 65% | 85% | 1300 nM | – | – | – | – | CCc1ccc2c(c1)C(C1CCCCC1)N(C(=O)CNC[C@@H](C)O)CC2 (stereo partly specified) | – | –
2000 nM | 95% | 92% | 1100 nM | – | – | – | – | C[C@@H](O)CNCC(=O)N1CCc2ccccc2C1C1CCCCC1 (stereo partly specified) | 39% | –
1400 nM | 90% | 94% | – | > 50000 nM | > 50000 nM | > 10000 nM | 45.9 mL/min/kg | COc1cccc2c1[C@H](c1ccccc1)N(C(=O)CNC[C@@H](C)O)CC2 | 77% | 2.8 mg/kg
1000 nM | – | – | < 390 nM | – | – | – | – | O=C(CNCC1(O)CCCCC1)N1CCc2ccccc2[C@@H]1c1ccccc1 | – | –
2500 nM | – | – | – | – | – | – | – | C[C@@H](O)CNCC(=O)N1CCc2cccc(F)c2C1C1CCCCC1 (stereo partly specified) | – | –
2600 nM | – | – | – | – | – | – | – | C[C@@H](O)CNCC(=O)N1CCc2ccc(C#N)cc2C1C1CCCCC1 (stereo partly specified) | – | –
2000 nM | 63% | 107% | < 780 nM | – | – | – | – | COc1cccc2c1CCN(C(=O)CNC[C@@H](C)O)C2C1CCCCC1 (stereo partly specified) | – | –
– | – | – | – | – | – | – | – | O=C(CNCC1(O)CCCCC1)N1CCc2ccccc2C1C1CCCCC1 (stereo unspecified) | 62% | –
1400 nM | 33% | 65% | 68 nM | – | – | – | – | CC(C)(C)[C@@H](CO)NCC(=O)N1CCc2ccccc2C1C1CCCCC1 (stereo partly specified) | 40% | –
1500 nM | 91% | 96% | 1600 nM | – | – | – | – | C[C@H](O)CNCC(=O)N1CCc2ccccc2C1C1CCCCC1 (stereo partly specified) | 0% | –
3300 nM | 91% | 110% | – | – | – | – | – | COc1cccc2c1[C@@H](c1ccccc1)N(C(=O)CNC[C@@H](C)O)CC2 | – | –
1900 nM | 83% | 81% | < 300 nM | – | – | – | – | CC[C@H](O)CNCC(=O)N1CCc2ccccc2C1C1CCCCC1 (stereo partly specified) | 27% | –
1700 nM | – | – | – | – | – | – | – | CC(C)(O)CNCC(=O)N1CCc2ccccc2C1C1CCCCC1 (stereo unspecified) | 7.7% | –
1900 nM | 97% | 93% | < 780 nM | – | – | – | – | COc1ccc2c(c1)CCN(C(=O)CNC[C@@H](C)O)C2C1CCCCC1 (stereo partly specified) | – | –
3100 nM | – | – | – | – | – | – | – | C[C@@H](O)CNCC(=O)N1CCc2cc(C#N)ccc2C1C1CCCCC1 (stereo partly specified) | – | –
1300 nM | 89% | 100% | 5600 nM | – | – | – | – | Cc1cccc2c1C(c1ccccc1)N(C(=O)CNC[C@@H](C)O)CC2 (stereo partly specified) | – | –
1000 nM | 95% | 103% | 1300 nM | – | – | – | – | C[C@@H](O)CNCC(=O)N1CCc2cccc(F)c2C1c1ccccc1 (stereo partly specified) | – | –
1400 nM | 58% | 85% | 30200 nM | – | – | – | – | COc1cccc2c1C(C1CCCCC1)N(C(=O)CNC[C@@H](C)O)CC2 (stereo partly specified) | – | –
1600 nM | 91% | 92% | 1600 nM | – | – | – | – | C[C@@H](O)CNCC(=O)N1CCc2cc(F)ccc2C1C1CCCCC1 (stereo partly specified) | – | –
1300 nM | 43% | 88% | 1900 nM | – | – | – | – | CC(C)c1ccc2c(c1)C(C1CCCCC1)N(C(=O)CNC[C@@H](C)O)CC2 (stereo partly specified) | – | –
> 10000 nM | – | – | – | – | – | – | – | C[C@@H](O)CNCC(=O)N1CCc2cc(C(N)=O)ccc2C1C1CCCCC1 (stereo partly specified) | – | –
1600 nM | 83% | 97% | 3700 nM | – | – | – | – | COc1ccc2c(c1)C(C1CCCCC1)N(C(=O)CNC[C@@H](C)O)CC2 (stereo partly specified) | – | –
1500 nM | 88% | 87% | 1000 nM | – | – | – | – | CC[C@@H](O)CNCC(=O)N1CCc2ccccc2C1C1CCCCC1 (stereo partly specified) | 19% | –
1700 nM | – | – | – | – | – | – | – | Cc1ccc2c(c1)C(C1CCCCC1)N(C(=O)CNC[C@@H](C)O)CC2 (stereo partly specified) | – | –

— ChEMBL document CHEMBL3600316, “Discovery of an 8-methoxytetrahydroisoquinoline derivative as an orally active N-type calcium channel blocker for neuropathic pain without CYP inhibition liability” (Bioorg Med Chem, 2015)
